Laboratory results published in the EternaBench riboswitch data.

Test system: MS2 coat protein
Assay: apparent Kd, MS2 coat protein; higher = weaker binding; RNA-MaP array; FMN 200 µM where present
In short: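 Designs were transcribed by stalled E. coli RNA polymerase on Illumina sequencing-chip clusters. They were titrated with SNAP-549-labelled MS2 coat protein from 0.7 or 1.5 nM, doubling to 3 µM, without and then with constant ligand. Buffer: 100 mM Tris-HCl pH 7.5, 80 mM KCl, 4 mM MgCl2, BSA, DTT, yeast tRNA, Tween-20. Green signal was normalised to red-channel RNA signal and control-cluster median Fmax. Apparent Kd is the median of filtered per-cluster binding-curve fits.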

[1] = designed as: ON switch for flavin mononucleotide, no ligand
[2] = ligand present: flavin mononucleotide, designed as: ON switch for flavin mononucleotide
[3] = designed as: OFF switch for flavin mononucleotide, no ligand
[4] = ligand present: flavin mononucleotide, designed as: OFF switch for flavin mononucleotide

| Sequence | apparent Kd [1] | apparent Kd [2] | apparent Kd [3] | apparent Kd [4] |
| --- | --- | --- | --- | --- |
| UGGUACAUCGGAGGAUAUCAUGUAUAUACAUGAGGAUCACCCAUGUCGUACGAGAGUACGGAGAUUGAGAAGGCCGAUGUACCU | 0.0394 µM | 0.0153 µM | – | – |
| UGGUACAUCGGAGGAUAUCGUGUGUAAACAUGAGGAUCACCCAUGUCGUACGAGAGUACGGAGAUCGAGAAGGCCGAUGUACCU | 0.0164 µM | 0.0151 µM | – | – |
| UGGUACAUGAGGAUCACCCAUGUAAGAGCCCUCAUGCGAUGUAGAAGGAUUAUGCGAGUAGUGCAAUAGGAUAUACAUGAGUUU | – | – | 0.216 µM | 0.163 µM |
| UGGUACAUGGGAGGAUAUGGGAAGAUACAUGAGGAUCACCCAUGUUUAAGAAUGCCGAGAGGCAACUAGAAGGCCCAUGUACCU | 1.09 µM | 0.0458 µM | – | – |
| UGGUACAUGGGAGGAUAUGGGACAUGAGGAUCACCCAUGUGAAAAUUAAAUAUGCCGAGAGGCAACUAGAAGGCCCAUGUACCU | 0.0299 µM | 0.0149 µM | – | – |
| UGGUACAUGGGAGGAUAUGGGUUGAUAACAUGAGGAUCACCCAUGUUAAAUAAGCCGAGAGGCUACCAGAAGGCCCAUGUACCU | 0.00729 µM | 0.00499 µM | – | – |
| UGGUACAUGGGAGGAUAUGGGUUGAUAACAUGAGGAUCACCCAUGUUAAAUAUGCCUCAUGGCAACUAGAAGGCCCAUGUACCU | 0.463 µM | 0.0951 µM | – | – |
| UGGUACAUGGGAGGAUAUGGGUUGAUAACAUGAGGAUCACCCAUGUUAAAUUUUGCCGAAAGGCACUAGAAGGCCCAUGUACCU | 1.13 µM | 0.142 µM | – | – |
| UGGUACUAGGGAGGAUAUGGGAAGAUACAUGAGGAUCACCCAUGUUUAAGAAUGCCGAGAGACAACUAGAAGGCCCUAGUACCU | 0.24 µM | 0.0222 µM | – | – |
| UGGUACUAGGGAGGAUAUGGGAAGAUACAUGAGGAUCACCCAUGUUUAAGAAUGCCGAGAGGCAACUAGAAGGCCCUAGUACCA | 0.529 µM | 0.0192 µM | – | – |
| UGGUACUAGGGAGGAUAUGGGAAGAUACAUGAGGAUCACCCAUGUUUAAGAAUGCCGAGAGGCAACUAGAAGGCCGUAGUACCU | 0.466 µM | 0.0203 µM | – | – |
| UGGUACUAGGGAGGAUAUGGGAAGAUACAUGAGGAUCACCCAUGUUUAAGAAUGCCGAGAGGCAGCUAGAAGGCCCUAGUACCU | 0.675 µM | 0.0247 µM | – | – |
| UGGUACUAGGGAGGAUAUGGGAAGAUACAUGAGGAUCACCCAUGUUUAAGAAUGCCGAGAGGCAUCUAGAAGGCCCUAGUACCU | 0.877 µM | 0.115 µM | – | – |
| UGGUACUAGGGAGGAUAUGGGAAGAUACAUGAGGAUCACCCAUGUUUAAGAAUGCCGAGUGGCAACUAGAAGGCCCUAGUACCU | 0.478 µM | 0.0205 µM | – | – |
| UGGUACUAGGGAGGAUAUGGGAAGAUACAUGAGGAUCACCCAUGUUUAAGACUGCCGAGAGGCAACUAGAAGGCCCUAGUACCU | 0.624 µM | 0.0274 µM | – | – |
| UGGUACUAGGGAGGAUAUGGGAAGUUACAUGAGGAUCACCCAUGUUUAAGAAUGCCGAGAGGCAACUAGAAGGCCCUAGUACCU | 0.0316 µM | 0.00624 µM | – | – |
| UGGUCACAUGAGGAUCACCCAUGUCAGGAUAUCUACAUUGAAGCCUCGGCUUCAAUGUAGAGAAGGGAUAUAAU | – | – | 0.0655 µM | 0.148 µM |
| UGGUCAUCAUCAGGAUAUUAACAUGGGCUACAUUAAGAAGGGAUAGUGAGAUAGGAACUGAAACAUGAGGAUCACCCAUGUUGU | 0.0969 µM | 0.0442 µM | – | – |
| UGGUCCCAGCGUUUGCUGGCCGCUCCAGAAGGCGAUCCAACAUGAGGAUCACCCAUGUCACCGAUCGAGGAUAUGGUUAAGGAU | 0.242 µM | 0.0255 µM | – | – |
| UGGUGAAAUGUAGGAUAUGGAAAUAAAUUUUAACCAGAAGGACAUGAGGAUCACCCAUGUGAUAGAGAAUUAAUAAUAUCUCCU | – | – | 0.0186 µM | 0.0299 µM |
| UGGUGAAUUGAGAAGGGAACAGAUGUAGCUCCACAUGAGGAUCACCCAUGUUCAGGAUAUCAGUGCCCGACCUUGAGCGGUCGC | – | – | 0.00792 µM | 0.0118 µM |
| UGGUGCGAGCUAUCGCAUGACUGGGAGGAUAUGACAUGAGGAUCACCCAUGUGGGAUCUAAAUUGUCAGAAGGCUCGAUCUGGG | – | – | 0.346 µM | 0.102 µM |
| UGGUUCUAGGGAGGAUAUGGGAAGAUACAUGAGGAUCACCCAUGUUUAAGAAUGCCGAGAGGCAACUAGAAGGCCCUAGUACCU | 0.406 µM | 0.0203 µM | – | – |
| UGGUUGUGUGUUAGGAUAUGGUUUGGUGUUUCGGGCUAGAAGGGACAUGAGGAUCACCCAUGUGGCUGGCGGGU | – | – | 0.0726 µM | 0.0581 µM |
| UGUACGGACAUGAGGAUCACCCAUGUAACCAAGCAGUUGGUACAGGAUAUCGCUUAAUAACUAAGCGAGAAGGGUGGUUCUGCA | 0.0325 µM | 0.0634 µM | – | – |
| UGUAUACAUGAGGAUCACCCAUGUCAACGUAGUCGAGGAUAUGGGCAGCCGUGAGGCGUACCAGAAGGCGAAGAGG | 0.0865 µM | 0.0194 µM | – | – |
| UGUAUAUAGGCAGGAUAUACAUGAAUAUAUAUGAUGUAGUAUGAUGUAACAUGAGGAUCACCCAUGUAGAAGGGCCAAUAUAUA | – | – | 0.0408 µM | 0.135 µM |

| Sequence | apparent Kd [1] | apparent Kd [2] | apparent Kd [3] | apparent Kd [4] |
| --- | --- | --- | --- | --- |
| UGUAUGGACAGAGGAUAUACGUGCUAGAGAUACUAGCUAAUAAUCCUUACAUGAGGAUCACCCAUGUAGAAGGCUGUCCAUACU | – | – | 0.0205 µM | 0.0456 µM |
| UGUAUGGACAGAGGAUAUACGUGCUAGAGAUACUAGCUACAAAUCCUUACAUGAGGAUCACCCAUGUAGAAGGCUGUCCAUACU | – | – | 0.0191 µM | 0.0394 µM |
| UGUCACCGUGCAGGAUAUGCCUGCACGUCGCGGGCAGAAGGGCACAUGAGGAUCACCCAUGUAGAGCUGGGCUCGUCAAGGGAG | – | – | 0.00905 µM | 0.00985 µM |
| UGUCCAUAGCAGAAGGACAUGAAUAAUCAUGAAAACAUGAGGAUCACCCAUGUAGGAUAUGCUAUGGACUAAGAGCGAAAGCUC | – | – | 0.0286 µM | 0.43 µM |
| UGUCCAUAGCAGAAGGCAUGUCAAAAGACAUGAGGAUCACCCAUGUAAGCAUGAGGAUAUGCUAUGGACUAAGAGCGAAAGCUC | – | – | 0.00914 µM | 0.00578 µM |
| UGUCGGAGCAGAGGAUAUACAUGAGGAUCACCCAUGUAAAUGAAUGAAGCCUGGAAACAGGCAAUGUAGAAGGCUGCUCCGACA | – | – | 0.0172 µM | 0.0537 µM |
| UGUCGGAGCAGAGGAUAUCACAUGAGGAUCACCCAUGUAUGAACCAAUAGCUGGAAACAGCAAUGUAAGAAGGCUGCUCCGACA | – | – | 0.00564 µM | 0.00962 µM |
| UGUCGGAGCAGAGGAUAUUACAUGAGGAUCACCCAUGUAUGAACCAAUAGCUGGAAACAGCAAUGUAAGAAGGCUCCUCCGACA | – | – | 0.00618 µM | 0.0205 µM |
| UGUCGGAGCAGAGGAUAUUACAUGAGGAUCACCCAUGUAUGAACCAAUAGCUGGAAACAGCAAUGUAAGAAGGCUGCUCCGAGA | – | – | 0.0133 µM | 0.196 µM |
| UGUCGGAGCAGAGGAUAUUACAUGAGGAUCACCCAUGUAUGAACCAAUAGCUGGAAACAGCAAUGUAAGAAGGUUGCUCCGACA | – | – | 0.00729 µM | 0.0467 µM |
| UGUCGGAGCAGAGGAUAUUACAUGAGGAUCACCCAUGUAUGAACCAAUAGCUGGAAACAGCCAUGUAAGAAGGCUGCUCCGACA | – | – | 0.157 µM | 0.543 µM |
| UGUCGGAGCAGAGGAUAUUACAUGAGGAUCACCCAUGUAUGAACCAAUAGCUGGAAACAUCAAUGUAAGAAGGCUGCUCCGACA | – | – | 0.0102 µM | 0.0725 µM |
| UGUCGGAGCAGAGGAUAUUACAUGAGGAUCACCCAUGUAUGAACCAAUAGCUGGAAAGAGCAAUGUAAGAAGGCUGCUCCGACA | – | – | 0.0197 µM | 0.181 µM |
| UGUCGGAGCAGAGGAUAUUACAUGAGGAUCACCCAUGUAUGAACCACUAGCUGGAAACAGCAAUGUAAGAAGGCUGCUCCGACA | – | – | 0.00743 µM | 0.0518 µM |
| UGUCGGAGGAGAGGAUAUUACAUGAGGAUCACCCAUGUAUGAACCAAUAGCUGGAAACAGCAAUGUAAGAAGGCUGCUCCGACA | – | – | 0.00817 µM | 0.0814 µM |
| UGUCGGAGUAGAGGAUAUUACAUGAGGAUCACCCAUGUAUGAACCAAUAGCUGGAAACAGCAAUGUAAGAAGGCUGCUCCGACA | – | – | 0.00891 µM | 0.11 µM |
| UGUGCCUCGAGAGGAUAUUACAUGAGGAUCACCCAUGUAACAGAGGUGGAAACACCUCUGAAAUGUAAGAAGGCUCGAGGCACA | – | – | 0.0191 µM | 0.0296 µM |
| UGUGCGUUGAUCUUCGAUCGUUGUACAUGAGGAUCACCCAUGUAGGAUAUUCUAAGACGCAGAUAGGAGAAGGACAUUGGUAUU | – | – | 0.0106 µM | 0.0194 µM |
| UGUGGGAGUCAGAAGGAGUAUUCUACAUGAGGAUCACCCAUGUCUGGUACUAGGAUAUGGGUCUGGACGGACUAAGGUCCCGUA | 0.753 µM | 0.196 µM | – | – |
| UGUGUAGAGGUGAAGCGAAUUACUGAGGAUAUGACAUGAGGAUCACCCAUGUACACAUCGUCAGGUCAGAAGGCAGUGGUUCUU | – | – | 0.0072 µM | 0.0211 µM |
| UGUGUCAUCGAGAAGGCCUCAACAUGAGGAUCACCCAUGUUGUAAUAUGGGAGGAUAUCGAUGAUACAGCUACGUUUCGUAGCA | 0.019 µM | 0.00611 µM | – | – |
| UGUGUCAUCGAGAAGGCCUCAACAUGAGGAUCACCCAUGUUGUAAUAUGGGAGGAUAUCGAUGAUACAGCUACGUUUCGUAGCU | 0.0192 µM | 0.00578 µM | – | – |
| UGUGUCUGUAGAGGAUAUCCGGGCGUUCUGCUAGGAGAAGGCUGCAACACAUGAGGAUCACCCAUGUAGGUUGUGUCUCUCUAC | – | – | 0.00482 µM | 0.00987 µM |
| UGUGUGUGACAGGAUAUGCUGGUUGUGUGGCGGGUAGAAGGGUCUACAUGAGGAUCACCCAUGUGGCCGGUUGG | – | – | 0.0228 µM | 0.0215 µM |
| UGUUAAUAUCGAGGAUAUGUCUAGACACAUGAGGAUCACCCAUGUAUGUGUAUAGAAGGCGAUAUUAACAGCAUGUUACAUGCU | 0.0399 µM | 0.0175 µM | – | – |
| UGUUACUAGUAAGGAUAUACUAGCGAUAAGCUAGUAGAAGGUACAGUCUUUUGUAUAACAUGUUUACAUGAGGAUCACCCAUGU | 0.0106 µM | 0.00802 µM | – | – |
| UGUUCGUCAGGAUAUUCUACUUAUUACAUGAGGAUCACCCAUGUGUAUGUACAAGGGUGUGAAGAAGGGACUUUUU | – | – | 0.719 µM | 0.26 µM |
